# Measurements as given in ChEMBL document CHEMBL3351398, “Discovery of a Potent and Selective DGAT1 Inhibitor with a Piperidinyl-oxy-cyclohexanecarboxylic Acid Moiety” (ACS Med Chem Lett, 2014).
# pIC50, pKi: −log10 of the molar value. Active and inactive are the calls of the source. The calls are words filed in the database; no cut-off is given here.
# Key:
# [1] = target: T1, Diacylglycerol O-acyltransferase 1 (Homo sapiens, UniProt O75907); assay: Inhibition of human DGAT1
# T1 sequence (O75907 whole entry): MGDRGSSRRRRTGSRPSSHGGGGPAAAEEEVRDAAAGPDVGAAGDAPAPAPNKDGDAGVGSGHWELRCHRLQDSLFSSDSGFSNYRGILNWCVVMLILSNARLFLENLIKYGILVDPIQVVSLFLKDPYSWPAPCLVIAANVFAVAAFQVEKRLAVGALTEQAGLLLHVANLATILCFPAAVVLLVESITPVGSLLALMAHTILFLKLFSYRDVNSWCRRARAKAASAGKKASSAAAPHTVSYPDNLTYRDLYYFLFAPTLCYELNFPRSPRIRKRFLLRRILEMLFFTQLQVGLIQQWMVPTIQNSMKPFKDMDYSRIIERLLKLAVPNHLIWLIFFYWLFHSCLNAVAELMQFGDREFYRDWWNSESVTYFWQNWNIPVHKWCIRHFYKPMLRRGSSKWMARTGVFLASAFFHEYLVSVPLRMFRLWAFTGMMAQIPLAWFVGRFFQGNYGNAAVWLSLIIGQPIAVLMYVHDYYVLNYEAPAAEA
# [2] = target: T2, Sterol O-acyltransferase 1 (Homo sapiens) (UniProt P35610); assay: Inhibition of human ACAT1 at 10 uM
# T2 sequence (whole entry): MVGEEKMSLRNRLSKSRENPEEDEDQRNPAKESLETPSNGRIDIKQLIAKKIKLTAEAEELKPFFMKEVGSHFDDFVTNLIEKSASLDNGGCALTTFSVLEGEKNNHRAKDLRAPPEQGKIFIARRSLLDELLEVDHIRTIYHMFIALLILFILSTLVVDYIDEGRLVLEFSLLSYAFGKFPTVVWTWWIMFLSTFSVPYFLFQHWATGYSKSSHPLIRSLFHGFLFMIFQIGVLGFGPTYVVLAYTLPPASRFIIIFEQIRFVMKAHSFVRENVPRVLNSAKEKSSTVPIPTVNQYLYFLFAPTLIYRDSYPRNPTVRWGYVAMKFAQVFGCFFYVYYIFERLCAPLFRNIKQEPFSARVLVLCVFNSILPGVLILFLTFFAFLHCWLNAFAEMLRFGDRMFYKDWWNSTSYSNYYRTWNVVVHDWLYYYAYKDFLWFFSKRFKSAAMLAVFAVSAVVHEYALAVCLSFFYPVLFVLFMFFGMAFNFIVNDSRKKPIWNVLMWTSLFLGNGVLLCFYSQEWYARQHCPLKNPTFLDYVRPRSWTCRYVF
# Procedure, shortened: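 Human ACAT1 inhibition was tested at a single concentration of 10 μM. The value is reported as percent inhibition.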
# [3] = target: T3, Diacylglycerol O-acyltransferase 1 (Mus musculus, UniProt Q9Z2A7); assay: Inhibition of mouse DGAT1
# T3 sequence (Q9Z2A7 whole entry): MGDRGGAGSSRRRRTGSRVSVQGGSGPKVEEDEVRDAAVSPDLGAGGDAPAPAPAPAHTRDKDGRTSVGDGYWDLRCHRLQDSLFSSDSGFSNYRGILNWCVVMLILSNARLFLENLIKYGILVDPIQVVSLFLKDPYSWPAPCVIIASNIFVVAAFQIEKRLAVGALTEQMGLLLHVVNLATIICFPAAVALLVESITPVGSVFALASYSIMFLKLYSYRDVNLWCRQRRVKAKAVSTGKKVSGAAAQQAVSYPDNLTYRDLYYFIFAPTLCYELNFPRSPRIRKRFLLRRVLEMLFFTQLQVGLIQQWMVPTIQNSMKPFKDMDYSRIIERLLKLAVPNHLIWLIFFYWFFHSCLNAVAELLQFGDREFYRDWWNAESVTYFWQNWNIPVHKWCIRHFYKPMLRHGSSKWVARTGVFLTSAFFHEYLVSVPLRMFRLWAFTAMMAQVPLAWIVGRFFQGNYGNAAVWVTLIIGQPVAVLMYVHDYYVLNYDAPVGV
# [4] = target: T4, Sterol O-acyltransferase 1 (Homo sapiens, UniProt P35610); assay: Inhibition of human ACAT1
# T4 sequence (P35610 whole entry): T2 sequence (whole entry)
# [5] = test system: Mus musculus; assay: Inhibition of plasma triglyceride accumulation in mouse at 10 mg/kg, po dosed 2 hrs before lipid challenge and measured at 18 hrs by lipid tolerance test; type: functional
# Procedure, shortened: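 Mouse lipid tolerance test measuring plasma triglyceride excursion. Dosing was 10 mpk oral, with triglyceride reduction read at 18 h.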
# [6] = target: Voltage-gated inwardly rectifying potassium channel KCNH2 (Homo sapiens, UniProt Q12809); assay: Displacement of radiolabeled MK499 from human ERG
# Voltage-gated inwardly rectifying potassium channel KCNH2, sequence (Q12809 whole entry): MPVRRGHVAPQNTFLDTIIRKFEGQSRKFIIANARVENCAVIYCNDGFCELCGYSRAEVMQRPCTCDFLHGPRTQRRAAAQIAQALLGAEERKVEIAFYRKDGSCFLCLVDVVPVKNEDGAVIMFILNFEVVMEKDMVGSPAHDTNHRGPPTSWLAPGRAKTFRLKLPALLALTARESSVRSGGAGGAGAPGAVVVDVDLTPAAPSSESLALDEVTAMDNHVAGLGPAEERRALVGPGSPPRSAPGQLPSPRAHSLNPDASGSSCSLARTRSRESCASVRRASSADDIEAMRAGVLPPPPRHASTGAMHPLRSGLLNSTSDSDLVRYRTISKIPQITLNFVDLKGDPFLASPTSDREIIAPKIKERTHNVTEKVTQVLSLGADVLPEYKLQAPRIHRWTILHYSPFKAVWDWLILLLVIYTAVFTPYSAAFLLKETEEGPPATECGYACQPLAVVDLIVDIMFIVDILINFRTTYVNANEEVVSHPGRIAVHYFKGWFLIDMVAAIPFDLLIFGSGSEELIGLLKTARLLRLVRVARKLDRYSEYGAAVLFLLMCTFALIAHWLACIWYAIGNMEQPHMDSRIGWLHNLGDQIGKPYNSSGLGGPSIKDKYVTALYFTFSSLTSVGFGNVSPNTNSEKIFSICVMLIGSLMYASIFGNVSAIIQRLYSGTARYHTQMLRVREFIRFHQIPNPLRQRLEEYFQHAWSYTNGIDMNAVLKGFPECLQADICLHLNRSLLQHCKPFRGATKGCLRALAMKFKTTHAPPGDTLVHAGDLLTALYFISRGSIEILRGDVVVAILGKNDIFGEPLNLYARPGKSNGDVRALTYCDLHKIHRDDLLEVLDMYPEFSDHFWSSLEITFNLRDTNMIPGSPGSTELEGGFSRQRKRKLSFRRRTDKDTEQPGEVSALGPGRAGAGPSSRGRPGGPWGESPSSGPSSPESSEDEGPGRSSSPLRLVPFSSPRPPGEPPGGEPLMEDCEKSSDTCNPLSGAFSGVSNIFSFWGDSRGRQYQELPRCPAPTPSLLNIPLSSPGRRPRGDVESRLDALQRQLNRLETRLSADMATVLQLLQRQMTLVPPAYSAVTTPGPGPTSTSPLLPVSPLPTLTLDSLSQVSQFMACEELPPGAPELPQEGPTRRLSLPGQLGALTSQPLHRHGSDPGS
# Procedure, shortened: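 hERG off-target activity was measured in a competitive binding assay against radiolabeled MK-499. The value is reported as Ki.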
# [7] = species: Homo sapiens; assay: Selectivity index, ratio of Ki for human A2A receptor to KI IC50 for human DGAT1
# [8] = test system: Mus musculus; assay: Reduction in cumulative body weight gain in wild type mouse at 10 mg/kg, po dosed daily for 6 days measured starting from day 3; type: functional, organism-based; parameters: dose 10 mg/kg
# Procedure, shortened: (§1)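 Wild-type and DGAT1 knockout mice were dosed daily at 10 mpk for six days. Cumulative body weight gain and food intake were compared with vehicle-treated groups.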
# [9] = test system: Mus musculus; assay: Reduction in food intake in wild type mouse at 10 mg/kg, po dosed daily for 6 days measured starting from day 3; type: functional, organism-based; parameters: dose 10 mg/kg
# Procedure, shortened: (§2)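 Wild-type and DGAT1 knockout mice were dosed daily at 10 mpk for six days. Cumulative body weight gain and food intake were compared with vehicle-treated groups of the same genotype.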
# [10] = test system: Mus musculus; assay: Reduction in cumulative body weight gain in DGAT1 knockout mouse at 10 mg/kg, po dosed daily for 6 days; type: functional, organism-based; parameters: dose 10 mg/kg; procedure, shortened: as §1
# [11] = test system: Mus musculus; assay: Reduction in food intake in DGAT1 knockout mouse at 10 mg/kg, po dosed daily for 6 days; type: functional, organism-based; parameters: dose 10 mg/kg; procedure, shortened: as §2
# [12] = target: Adenosine receptor A2a (Homo sapiens, UniProt P29274); assay: Binding affinity to human A2A receptor
# Adenosine receptor A2a, sequence (P29274 whole entry): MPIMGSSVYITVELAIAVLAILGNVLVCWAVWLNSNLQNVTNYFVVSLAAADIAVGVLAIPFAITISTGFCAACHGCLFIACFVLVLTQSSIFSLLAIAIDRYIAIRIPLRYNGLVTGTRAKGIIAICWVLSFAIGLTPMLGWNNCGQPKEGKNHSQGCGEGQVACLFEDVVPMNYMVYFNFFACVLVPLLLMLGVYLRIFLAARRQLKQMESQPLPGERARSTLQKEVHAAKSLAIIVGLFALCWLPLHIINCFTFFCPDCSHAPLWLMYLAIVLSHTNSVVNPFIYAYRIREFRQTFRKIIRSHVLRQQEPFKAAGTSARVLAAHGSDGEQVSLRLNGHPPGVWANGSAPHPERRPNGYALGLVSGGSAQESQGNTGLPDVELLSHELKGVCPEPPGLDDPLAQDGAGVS
# Procedure, shortened: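 Recombinant human A2A receptor was tested in an in-house radioligand competition binding assay. The value is reported as Ki.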
# [13] = test system: Rattus norvegicus; assay: Inhibition of plasma triglyceride accumulation in Sprague-Dawley rat at 10 mg/kg, po dosed 2 hrs before lipid challenge and measured at 18 hrs by lipid tolerance test; type: functional
# [14] = Solubility in PBS buffer at pH 2; type: physicochemical
# Procedure, shortened: (§3)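 High-throughput solubility test in PBS buffer at pH 2 and at pH 7. Free form and salt forms (TFA, formate, ammonium) were tested separately.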
# [15] = Solubility in PBS buffer at pH 7; type: physicochemical; procedure, shortened: as §3
# [16] = test system: Homo sapiens; assay: Reduction in fasting triglyceride levels in familial chylomicronemia syndrome patient at 20 mg dosed daily; type: functional
Structure (SMILES),pIC50 [1],inhibition [2] [%],pIC50 [3],pIC50 [4],Selectivity ratio [7],pKi [12],inhibition in vivo at 10 mg/kg [5] [%],pKi [6],also measured
O=C(O)[C@H]1CC[C@H](OC2CCN(c3ccc(-c4nc5cc(C(F)(F)F)ccc5[nH]4)cn3)CC2)CC1,,23,,,> 1000,,,,Activity [8]: Active; Activity [9]: Active; Activity [10]: inactive; Activity [11]: inactive
CC1(C)Oc2ncnc(N)c2N=C1c1ccc([C@H]2CC[C@H](CC(=O)O)CC2)cc1,,,,,,,,,inhibition in vivo at 10 mg/kg [13]: 100%
O=C(O)C(F)(F)F.O=C(O)[C@H]1CC[C@H](OC2CCN(c3ccc(-c4nc5cc(C(F)(F)F)ccc5[nH]4)cn3)CC2)CC1,,,,,,,,,solubility [14]: 130 µM; solubility [15]: 151 µM
O=C(O)C[C@H]1CC[C@H](c2ccc(-c3ccc(Nc4ccc(C(F)(F)F)nc4)cn3)cc2)CC1 [PRADIGASTAT],,,,,,,,,inhibition (INH) [16]: 40%

# The next lines start with results.
pIC50 [1],inhibition [2] [%],pIC50 [3],pIC50 [4],Selectivity ratio [7],pKi [12],Structure (SMILES),inhibition in vivo at 10 mg/kg [5] [%],pKi [6],also measured
8.66,13,7.96,< 5.00,,,O=C(O)[C@H]1CC[C@@H](OC2CCN(c3ccc(-c4nc5cc(Cl)ccc5[nH]4)cn3)CC2)CC1,52,4.82,
8.54,4,7.54,< 5.00,> 1000,5.46,O=C(O)[C@H]1CC[C@H](OC2CCN(c3ccc(-c4nc5cc(Cl)ccc5[nH]4)cn3)CC2)CC1,75,5.40,
8.24,-2,7.59,< 5.00,> 1000,< 5.00,O=C(O)[C@H]1CC[C@@H](OC2CCN(c3ccc(-c4nc5cc(F)ccc5[nH]4)cn3)CC2)CC1,55,4.96,
8.60,22,8.10,< 5.00,> 1000,5.10,O=C(O)[C@H]1CC[C@@H](OC2CCN(c3ccc(-c4nc5cc(C(F)(F)F)ccc5[nH]4)cn3)CC2)CC1,75,5.15,
,5,6.96,< 5.00,,5.01,O=C(O)[C@H]1CC[C@H](OC2CCN(c3ccc(-c4nc5cc(F)ccc5[nH]4)cn3)CC2)CC1,,< 4.22,
